Laboratory results as given in ChEMBL document CHEMBL3351353, “Molecular dynamics study-guided identification of cyclic amine structures as novel hydrophobic tail components of hPPARγ agonists” (Bioorg Med Chem Lett, 2014).
≈ marks a conversion by molar mass, not a printed value.

Assay: Thermodynamic solubility of the compound in phosphate buffer at pH 7.2 to 7.4 at 1 mg after 48 hrs by shake flask method
Format: physicochemical
Settings: read-out: Therm_solubility
Procedure, shortened: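 Shake-flask method: 1 mg of solid ground in an agate mortar, taken up in 1.0 mL of a 1:1 mixture of phosphate buffer (pH 7.2–7.4) and EtOH, shaken 48 h at 25 °C. An aliquot was filtered (0.45 µm), the filtrate diluted in CH₃CN and analysed by HPLC-UV at 254 nm. Concentration was calculated from a prior calibration curve and corrected for dilution.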

SMILES | solubility thermodynamic at 48 h
CCCOc1ccc(C[C@@H](Cc2ccccc2)C(=O)O)cc1CNC(=O)c1ccc(C23CC4CC(CC(C4)C2)C3)cc1 | < 1 µg/mL
CCCOc1ccc(C[C@@H](Cc2ccccc2)C(=O)O)cc1CNC(=O)c1ccc(N2CCCCC2)cc1 | 10 µg/mL (≈ 19.4 µM)
CCCOc1ccc(C[C@@H](Cc2ccccc2)C(=O)O)cc1CNC(=O)c1ccc(N2CCCCCCC2)cc1 | < 10 µg/mL
CCCOc1ccc(C[C@@H](Cc2ccccc2)C(=O)O)cc1CNC(=O)c1ccc(N2CCCC(C)(C)C2)cc1 | < 10 µg/mL
CCCOc1ccc(C[C@@H](Cc2ccccc2)C(=O)O)cc1CNC(=O)c1ccc(N2CCC(C)(C)CC2)cc1 | < 10 µg/mL
CCCOc1ccc(C[C@@H](Cc2ccccc2)C(=O)O)cc1CNC(=O)c1ccc(N2CC(C)(C)CC(C)(C)C2)cc1 | < 10 µg/mL
CCCOc1ccc(C[C@@H](Cc2ccccc2)C(=O)O)cc1CNC(=O)c1ccc(N2C3CCCC2CC3)cc1 | 10 µg/mL (≈ 18.5 µM)
CCCOc1ccc(C[C@@H](Cc2ccccc2)C(=O)O)cc1CNC(=O)c1ccc(N2C3CCCC2CCC3)cc1 | < 10 µg/mL
CCCOc1ccc(C[C@@H](Cc2ccccc2)C(=O)O)cc1CNC(=O)c1ccc(N2CC3CCC(C3)C2)cc1 | 10 µg/mL (≈ 18.5 µM)
CCCOc1ccc(C[C@@H](Cc2ccccc2)C(=O)O)cc1CNC(=O)c1ccc(N2C3CC4CC(C3)CC2C4)cc1 | < 10 µg/mL
